Data set [1] has as its system Rattus norvegicus. Kind of data set: Sleep promoting activity in rat assessed as increase in REM sleep at 0.5 to 3 mg/kg, po administered in mid active phase for 3 consecutive days by electroencephalogram/electromyogram analysis. Type of data set: functional, organism-based. Summed up:
(§1)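 Rats carried implanted radio-telemetry devices for EEG/EMG polysomnography. Oral doses were 0.5 (n=16), 1 (n=14) or 3 mg/kg (n=12) versus vehicle (20% vitamin E TPGS). Dosing was at ZT18:00 (6 h after lights off) on 3 consecutive days in a balanced cross-over. Active wake, NREM and REM time was scored in 30-min bins, and all treatment days were averaged over 24 h.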

Data set [2] deals with Rattus norvegicus. The experiment in a line: Sleep promoting activity in rat assessed as increase in NREM sleep at 0.5 to 3 mg/kg, po administered in mid active phase for 3 consecutive days by electroencephalogram/electromyogram analysis. Type of data set: functional, organism-based. An outline of the steps: as §1
For data set [3], the species on record is Homo sapiens. The experiment in a line: Selectivity ratio of Ki for human OX1R expressed in CHOK1 cell membranes to Ki for human OX2R expressed in CHOK1 cell membranes. It is filed as cell-based. Summed up:
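Radioligand competition binding used membranes from CHO-K1 cells overexpressing human OX1R or OX2R. […] The selectivity ratio is OX1R Ki divided by OX2R Ki.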

A further data set concerns the target T1, Orexin receptor type 2 (Homo sapiens, UniProt O43614).
T1 sequence (O43614 whole entry): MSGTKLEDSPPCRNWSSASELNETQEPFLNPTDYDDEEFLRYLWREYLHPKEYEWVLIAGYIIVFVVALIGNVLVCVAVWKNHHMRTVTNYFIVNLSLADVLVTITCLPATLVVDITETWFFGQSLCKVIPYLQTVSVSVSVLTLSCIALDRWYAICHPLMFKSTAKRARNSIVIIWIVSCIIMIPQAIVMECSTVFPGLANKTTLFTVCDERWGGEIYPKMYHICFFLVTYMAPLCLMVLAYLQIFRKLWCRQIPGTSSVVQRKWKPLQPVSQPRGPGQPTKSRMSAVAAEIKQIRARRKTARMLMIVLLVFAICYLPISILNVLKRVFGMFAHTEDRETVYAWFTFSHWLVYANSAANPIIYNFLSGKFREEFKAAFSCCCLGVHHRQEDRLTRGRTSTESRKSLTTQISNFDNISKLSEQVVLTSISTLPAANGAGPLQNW
The experiment in a line: Antagonist activity at human OX2R expressed in CHOK1 cells assessed as reduction in orexin A-induced calcium flux preincubated followed by orexin A addition by FLIPR assays. It is filed as functional, cell-based. (Calcium assays in cells follow changes in intracellular calcium, usually with a dye or a luminescent sensor.)

The target of data set [4] is T2, Orexin/Hypocretin receptor type 1 (Homo sapiens, UniProt O43613).
T2 sequence (O43613 whole entry): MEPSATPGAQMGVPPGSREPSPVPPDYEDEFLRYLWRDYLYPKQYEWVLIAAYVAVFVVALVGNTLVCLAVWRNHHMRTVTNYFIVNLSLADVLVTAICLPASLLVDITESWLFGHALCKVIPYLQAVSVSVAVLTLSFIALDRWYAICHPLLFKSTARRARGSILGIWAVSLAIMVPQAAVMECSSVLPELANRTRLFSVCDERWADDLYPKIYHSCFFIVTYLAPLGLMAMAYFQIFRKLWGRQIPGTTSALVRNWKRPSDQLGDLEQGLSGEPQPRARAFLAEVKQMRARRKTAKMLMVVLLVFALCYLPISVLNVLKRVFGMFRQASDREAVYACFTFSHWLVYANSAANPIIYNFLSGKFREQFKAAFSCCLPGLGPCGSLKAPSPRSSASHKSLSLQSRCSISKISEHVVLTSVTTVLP
Kind of data set: Antagonist activity at human OX1R expressed in CHOK1 cells assessed as reduction in orexin A-induced calcium flux preincubated followed by orexin A addition by FLIPR assays. It is filed as functional, cell-based.

The species named for data set [5] is Homo sapiens. Kind of data set: Selectivity ratio of IC50 for human OX1R expressed in CHOK1 cells to IC50 for human OX2R expressed in CHOK1 cells by FLIPR assay. It is filed as cell-based.
The nature of data set [6]: Solubility of the compound in pH 1.8 SGF at 0.1 mg/ml after 15 mins by reverse-phase chromatography. It is filed as physicochemical. The following applies: simulated gastric fluid (SGF). Summed up: (§2)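 Compound at […] was stirred at 80 rpm in SGF (0.01 N HCl, 0.9 wt.% NaCl, pH 1.8) or FASSIF (3 mM sodium taurocholate, 0.75 mM lecithin, 100 mM NaCl, NaOH/NaH₂PO₄, pH 6.5). It was then centrifuged at 14k rpm for 15 min.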

A short description of data set [7]: Solubility of the compound in pH 6.5 FASSIF at 0.1 mg/ml after 15 mins by reverse-phase chromatography. Type of data set: physicochemical. The following applies: fasted state simulated intestinal fluid (FaSSIF). An outline of the steps: as §2
The test system of data set [8] is Rattus norvegicus. Kind of data set: Sleep promoting activity in po dosed rat assessed as attenuation of active wake administered in mid active phase for 3 consecutive days measured up to 2 hrs post dose by electroencephalogram/electromyogram analysis. It is filed as functional, organism-based. An outline of the steps:
as §1

For data set [9], the system named is Mus musculus. The experiment in a line: Sleep promoting activity in mouse assessed as increase in REM sleep at 30 mg/kg, po administered in late active phase for 5 consecutive days by electroencephalogram/electromyogram analysis.
The subject of data set [10] is Mus musculus. The experiment in a line: Sleep promoting activity in mouse assessed as increase in NREM sleep at 30 mg/kg, po administered in late active phase for 5 consecutive days by electroencephalogram/electromyogram analysis.
Data set [11] deals with OX2R knockout mouse (Mus musculus). Kind of data set: Sleep promoting activity in OX2R knockout mouse assessed as increase in NREM sleep at 30 mg/kg, po administered in late active phase for 5 consecutive days by electroencephalogram/electromyogram analysis.
Data set [12] shares this test system. The experiment in a line: Sleep promoting activity in OX2R knockout mouse assessed as attenuation of active wake at 30 mg/kg, po administered in late active phase for 5 consecutive days by electroencephalogram/electromyogram analysis.
Data set [13] relates to Mus musculus. Kind of data set: Sleep promoting activity in mouse assessed as attenuation of active wake at 30 mg/kg, po administered in late active phase for 5 consecutive days measured up to 1.5 hrs post dose by electroencephalogram/electromyogram analysis.

Each structure is given as a SMILES string. pIC50: −log10 of the molar value. Converted amounts (≈) assume the structure as drawn. The source made the active and inactive calls. The calls are words filed in the database; no cut-off is given here.

By pIC50 is commonly meant the IC50 on a negative log10 scale, so that one unit is a factor of ten. The term solubility denotes the dissolved amount per volume that the medium holds. A high value points to much dissolved substance. `C[C@@H]1CC[C@@H](Oc2cc(C#N)ccn2)CN1C(=O)c1ccccc1-n1nccn1`: the result with Rattus norvegicus [1], in the data set on Rattus norvegicus [2], with Mus musculus [9], in the data set with Mus musculus [10] and in the data set with Mus musculus [13] was Active. In addition, the Ratio Ki in the data set listed under Homo sapiens [3] was found to be 518. For the same molecule, the figures for the pIC50 (on Orexin receptor type 2; in [4]) were 7.89 to 8.05 and 5.42 to 5.49, respectively. The Ratio IC50 in the data set listed under Homo sapiens [5] is 295 to 356. Moreover, the solubility at 0.25 h was 13.7 µg/mL (≈ 35.3 µM) in [6] and 13.5 µg/mL (≈ 34.8 µM) in [7]. Further, the Activity result in the data set with Rattus norvegicus [8] is “Dose-dependent effect”. The result in [11] and in data set [12] was inactive.

These data come from ChEMBL document CHEMBL3997828, “Investigation of orexin-2 selective receptor antagonists: Structural modifications resulting in dual orexin receptor antagonists” (Bioorg Med Chem Lett, 2017).
